A selection: hits, their analogues and other compounds. The true share with any hit is near 2.5%.
ADAM10 inh: inhibitors of human ADAM10; O14672; recombinant ADAM10, EDANS/DABCYL FRET peptide cleavage, 3 h; inhibition, % at 7 µM; 370,000 compounds, 0.62% hits; AID 720582;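 active means inhibition above a per-campaign cutoff equal to the mean of compounds falling between control-based bounds plus 3 SD, cut at about 20% in these data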;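 further: 0% = DMSO wells while the 100% control is not disclosed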
NR2E3 ag-1: activates human photoreceptor nuclear receptor NR2E3; inhibition of corepressor binding, % at 4.78 µM; 320,000 compounds, 0.12% hits; AID 2300; GST-NR2E3/biotin-RetCOR TR-FRET, 1536-well;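 active means percent inhibition above the cutoff of mean plus 3 SD of all tested compounds, set per screening campaign, cut at about 20% in these data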;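 further: 0% = DMSO wells and 100% = biotin wells as full block of FRET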
Target sequence (Q9Y5X4 whole entry, looked up): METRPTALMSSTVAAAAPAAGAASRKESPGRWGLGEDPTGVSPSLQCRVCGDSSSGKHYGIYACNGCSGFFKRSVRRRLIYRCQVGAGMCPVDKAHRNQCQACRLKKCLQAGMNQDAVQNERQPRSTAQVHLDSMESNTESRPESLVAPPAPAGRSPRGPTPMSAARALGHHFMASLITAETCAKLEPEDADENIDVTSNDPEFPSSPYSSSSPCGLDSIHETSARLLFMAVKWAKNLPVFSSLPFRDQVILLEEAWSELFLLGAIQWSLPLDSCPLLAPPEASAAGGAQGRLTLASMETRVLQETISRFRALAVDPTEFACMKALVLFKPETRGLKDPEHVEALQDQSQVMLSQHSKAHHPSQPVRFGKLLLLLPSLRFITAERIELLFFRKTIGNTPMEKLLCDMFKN
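System: GST-tagged NR2E3 plus biotinylated RetCOR corepressor; Buffer or medium: pH 7.5 Tris-based buffer; Probe or stimulus: RetCOR corepressor, biotinylated, 7 nM; Doses: compound at 4.8 µM, single dose; Schedule: 5 h incubation at 4 °C; Technique: time-resolved FRET; Evaluation: percent inhibition of TR-FRET ratio; Replication: one well per compound, singlicate testing.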
proKLK7 act: activators of human kallikrein-7 zymogen. P49862. purified proKLK7, EDANS-DABCYL substrate fluorescence; 100% is mature enzyme control, 0% vehicle. activation, % at 7 µM. 370,000 compounds, 0.9% hits. AID 652039;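 active means activation above the mean of all tested compounds plus 3 SD, computed per campaign excluding outliers beyond control limits, cut at about 13% in these data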
Target sequence (P49862 whole entry, looked up): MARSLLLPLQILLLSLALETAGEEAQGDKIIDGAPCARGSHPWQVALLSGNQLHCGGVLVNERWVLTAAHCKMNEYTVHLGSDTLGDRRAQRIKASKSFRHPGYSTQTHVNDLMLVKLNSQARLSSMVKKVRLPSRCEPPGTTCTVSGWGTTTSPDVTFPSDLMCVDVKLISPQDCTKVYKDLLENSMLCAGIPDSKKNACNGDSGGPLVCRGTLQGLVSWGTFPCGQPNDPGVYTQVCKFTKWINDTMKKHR
NR2E3 ag-2: human photoreceptor-specific nuclear receptor agonism; inhibition of corepressor binding, % at 3.98 µM; 360,000 compounds, 0.35% hits; CHO-S Gal4-NCOR/VP16-NR2E3 two-hybrid, luciferase;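 active means inhibition above the mean of all tested compounds plus 3 SD, cut at about 70% in these data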;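 further: 0% = DMSO with NR2E3 transfected cells and 100% = cells lacking NR2E3 construct; higher means lower luciferase signal from less NR2E3 corepressor binding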
ADAM17 inh: inhibits human ADAM17. AID 720648. 370,000 compounds, 0.83% hits. P78536. inhibition, % at 6.95 µM. recombinant ADAM17, EDANS/DABCYL FRET peptide cleavage;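 active means inhibition above the mean of compounds lying between control limits plus 3 SD, set per campaign, cut at about 8.5% in these data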;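 further: 0% = DMSO-only wells as the low control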
JMJD2C inh: blocks human GASC-1 demethylase activity; Q9H3R0; GST-JMJD2C(1-420) H3K9me3 demethylation, DELFIA europium; inhibition, % at 2.35 µM; 330,000 compounds, 0.069% hits;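 active means more than half of a compound's replicate wells show inhibition beyond 50%, single wells judged on their own value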;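 further: signal counts dimethyl H3K9 product captured on neutravidin plate; 0% = median of DMSO wells and 100% = 0.3 times that DMSO median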
proKLK7 act conf: confirmation of human kallikrein-7 zymogen activators; 3,200 compounds, 68% hits; purified proKLK7, EDANS-DABCYL substrate fluorescence; scaled: vehicle 0, mature enzyme 100; activation, % at 7 µM; shares compounds with proKLK7 act; AID 686949;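 active means activation, as change over the incubation, above the mean of all tested compounds plus 3 SD, cut at about 13% in these data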
EDANS interfere: fluorescence interference counter-screen for KLK7 activators; activation, % at 7 µM; shares compounds with proKLK7 act; 3,200 compounds, 80% hits; EDANS-DABCYL substrate fluorescence interference, no enzyme, 4 h; solvent 0%, active enzyme control 100%; AID 686952;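 active means activation above the all-compound mean plus 3 SD, ignoring values outside control-based bounds, cut at about 4.8% in these data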;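 further: value is the 4 h activation minus the activation read at time zero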
K7 EDANS ctr: EDANS fluorescence interference in dose response, no enzyme; shares compounds with proKLK7 act; EDANS-DABCYL peptide fluorescence interference; 250 compounds, 20% hits; EC50, µM;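 active means compounds that raise the fluorescence signal in this interference counterscreen, with EC50 at or below 10 µM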;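 further: intact quenched peptide substrate alone read at 355 nm excitation and 520 nm emission; signal is fluorescence gain from T0 to T4 after four hours at room temperature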
Starred values were filed as active, the others as inactive; i = inactive; . = no result shown.

SMILES	ADAM10 inh	NR2E3 ag-1	proKLK7 act	NR2E3 ag-2	ADAM17 inh	JMJD2C inh	proKLK7 act conf	EDANS interfere	others
N=c1c(C(=O)NCCN2CCOCC2)cc2c(=O)n3ccccc3nc2n1Cc1ccc(F)cc1	i	4	7	-15	-150	-9	.	.
C=CCNC(=O)CSc1ncc2c(n1)-c1c(csc1SC)CC2	i	3	46*	-13	i	5	59*	69*
Cc1nc2sc(C#N)c(N)c2c2c1CCCC2	i	9	15*	-57	-189	0	15*	22*
CCOc1ccccc1C1NC(=O)c2ccccc2N1 (stereo not drawn)	i	.	13*	2	-404	.	13*	12*
CC[C@]12c3[nH]c4cc(-c5ccco5)ccc4c3CCN1C(=O)[C@@H](CC(=O)NCCCn1ccnc1)C[C@@H]2C(=O)N1CCN(C(=O)c2ccco2)CC1	-228	.	97*	2	-65	.	131*	130*
COCC(=O)N(C)c1nnc(-c2ccccn2)s1	-231	-2	63*	-21	-64	5	82*	77*
O=C(COc1ccccc1[N+](=O)[O-])N1CCC(Cc2ccccc2)CC1	-2	0	0	-13	-2	-7	.	.
COc1ccccc1Oc1nc([N+](=O)[O-])nn1CC(N)=O	-2	3	0	-3	-2	2	.	.
COc1ccc(OC)c(C2C(C#N)=C(N)Oc3c2c(C)nn3-c2cccc(Cl)c2)c1 (stereo not drawn)	-13	2	19*	-22	-8	0	35*	33*
COC(=O)CSc1ccc(C#N)c(SCC(=O)OC)c1	-75	5	17*	-4	-27	-1	27*	27*
CC(C)C(=O)N1CCC1(C)C(=O)Nc1cc(-c2ccccc2)nn1C (stereo not drawn)	-3	.	0	-107	-1	.	.	.
CCN(CC)S(=O)(=O)c1ccc(N2CCOCC2)c(NS(=O)(=O)c2ccc(C(C)C)cc2)c1	13	-1	0	4	5	-2	.	.
C=C(C)COc1ccc(-c2[nH]ncc2-c2ccc(Br)cc2)c(O)c1	17	-3	0	-30	4	-1	.	.
c1ccc(CN2CCC(CNc3ncnc4ccccc34)C2)cc1 (stereo not drawn)	2	.	0	42	-2	.	.	.
CS(=O)(=O)Nc1ccc(C(=O)Nc2ccc3ccccc3c2)cc1	-35	1	13*	-96	-23	1	1	1
COc1ccccc1Oc1coc2cc(OC(=O)N3CCOCC3)ccc2c1=O	-2	-3	1	-13	-3	1	.	.
O=C(/C=C/c1ccc2c(c1)OCO2)Nc1nncs1	-142	0	13*	-41	-33	-2	-22	-196
O=C1C2C(c3ccccc3)=NN(c3ccccc3)C2C(=O)N1c1ccccc1 (stereo not drawn)	-303	-1	14*	5	-59	13	13*	18*
CCCc1cc2c(O)ccc(O)c2c(=O)o1	i	.	36*	.	-186	.	256*	268*
COc1ccc(S(=O)(=O)NCCc2cn3nc(C)c(C)nc3n2)cc1	i	2	32*	19	-314	-8	71*	77*
c1ccc(Nc2nc(NCC3CCCO3)c3ccccc3n2)cc1 (stereo not drawn)	-20	0	-1	6	-5	-2	.	.
CC[C@]12c3[nH]c4cc(-c5ccco5)ccc4c3CCN1C(=O)[C@@H](CC(=O)NCCCn1ccnc1)C[C@@H]2C(=O)N1CCN(C(=O)C2CC2)CC1	-170	.	69*	43	-47	.	54*	53*
Nc1[nH]c(C(=O)c2ccccc2)c(-c2ccc(Cl)c(Cl)c2)c1C(=O)NCCc1c[nH]c2ccccc12	5	.	1	.	5	.	.	.
Cc1ccc(-c2cc(C(=O)NCc3ccco3)c3ccccc3n2)s1	i	-2	16*	-32	i	4	22*	65*
COc1ccc(-c2cc3ncnc(Cl)c3s2)cc1	i	1	27*	-103	i	-5	4	3
SMILES	ADAM10 inh	NR2E3 ag-1	proKLK7 act	NR2E3 ag-2	ADAM17 inh	JMJD2C inh	proKLK7 act conf	EDANS interfere	others
O=C(NCCCN1CCCC1)c1ccc2c(c1)N(Cc1ccccc1)CCS2	i	1	51*	-17	-450	-6	-16	-13
CCc1c(-c2ccc(F)cc2)ncn1CCc1ccccc1OC	6	.	0	.	3	.	.	.
CC1=C(C(=O)N(C(C)C)C(C)C)CC(CC(=O)NC2CCCCC2)C(=O)N1Cc1ccc(F)cc1 (stereo not drawn)	0	.	0	-7	-1	.	.	.
COc1cc2c(cc1OC)C(C1C(=O)CCCC1=O)N(C(=O)CCl)CC2 (stereo not drawn)	i	3	191*	-19	-286	-11	6	9.2*
CCCOc1ccc(/C=C2\SC(N)=NC2=O)cc1OC	-3	-3	18*	7	-6	-24	0	-2
O=C(NCC1CCCO1)c1cc(-c2ccncc2)nc2ccccc12 (stereo not drawn)	-8	.	-1	5	-8	.	.	.
CCOc1ccc(C(=O)Nc2ccc(N3CCN(C(C)=O)CC3)cc2)cc1[N+](=O)[O-]	-6	1	0	-15	0	10	.	.
Cc1onc(-c2ccccc2Cl)c1C(=O)Nc1cccc(S(=O)(=O)NC2=NCCC2)c1	4	5	0	-10	-1	4	.	.
CC1CCN(C(=O)c2ccc(NS(=O)(=O)c3ccccc3)cc2)CC1	4	-1	0	6	0	1	.	.
N#CCSc1nc2c(cc1C#N)CCCCCC2	-181	-1	15*	-34	-44	.	34*	33*
Cc1cc(=O)oc2cc(OC(=O)CCN3C(=O)c4ccccc4C3=O)ccc12	i	-1	58*	-8	i	4	427*	404*
CC(=O)c1ccc(-c2cccs2)s1	i	0	63*	-6	i	-2	63*	69*
CCN(CC)C(=O)CSc1nc(OC)cc(=O)[nH]1	7	-2	0	-23	6	-8	.	.
Cc1ccc(-c2[nH]c(-c3ccc(C(=O)O)cc3)nc2-c2ccccc2)cc1	i	0	33*	-3	i	-4	67*	69*
